# ChEMBL document CHEMBL2331304, “N1,N3-disubstituted uracils as nonnucleoside inhibitors of HIV-1 reverse transcriptase” (Bioorg Med Chem, 2013)
# The source made the active and inactive calls. The rule behind the calls is not given here.
# How the values were obtained:
# [1] = target: Human immunodeficiency virus type 1 reverse transcriptase (Human immunodeficiency virus 1, UniProt Q72547, K103N); assay: Inhibition of HIV1 reverse transcriptase p66/p51 K103N mutant after 30 mins by liquid scintillation counting
# [2] = target: Human immunodeficiency virus type 1 reverse transcriptase (Human immunodeficiency virus 1, UniProt Q72547, L100I); assay: Inhibition of HIV1 reverse transcriptase p66/p51 L100I mutant after 30 mins by liquid scintillation counting
# [3] = target: Human immunodeficiency virus type 1 reverse transcriptase (Human immunodeficiency virus 1, UniProt Q72547); assay: Non-competitive inhibition of wild type HIV1 reverse transcriptase p66/p51 after 30 mins by liquid scintillation counting
# [4] = Selectivity index, ratio of CC50 for human MT4 cells to EC50 for HIV1 3B infected in human MT4 cells; type: toxicity, cell-based; conditions: MT4 cells (uninfected for CC50; HIV-1 3B infected for EC50)
# [5] = system: MT4; assay: Cytotoxicity against human MT4 cells after 4 days by MTT assay; type: cell-based; conditions: mt4, 96 h
# [6] = system: Human immunodeficiency virus 1; assay: Antiviral activity against HIV1 3B infected in human MT4 cells assessed as inhibition of virus-induced cytopathic effect after 4 days by MTT assay; type: functional, organism-based; conditions: Human immunodeficiency virus 1, 3B, MT4, 96 h
# In short: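 HIV-1 in MT-4 cells at 1 × 10^5 cells/ml, infected at MOI 0.02 (virus stock titrated as CCID50), then plated immediately onto varying compound concentrations. After 4 days at 37 °C, viable cells counted by MTT.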
# [7] = system: Human alphaherpesvirus 3; assay: Antiviral activity against Varicella zoster virus; type: functional, organism-based
# In short: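 VZV strain Oka and the TK− strain 07-1 were inoculated at 20 PFU onto confluent cell monolayers in the presence of varying compound concentrations. Plaque formation was recorded once complete in untreated infected controls.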
# [8] = system: Punta Toro virus; assay: Antiviral activity against Punta Toro virus; type: functional, organism-based
# [9] = system: Sindbis virus; assay: Antiviral activity against Sindbis virus; type: functional, organism-based
# [10] = system: Mammalian orthoreovirus 1; assay: Antiviral activity against Reovirus 1; type: functional, organism-based
# [11] = system: Human respirovirus 3; assay: Antiviral activity against Parainfluenza virus 3; type: functional, organism-based
# [12] = system: Influenza B virus; assay: Antiviral activity against influenza B virus; type: functional, organism-based
# [13] = system: Influenza A virus; assay: Antiviral activity against Influenza A virus H3N2; type: functional, organism-based
# [14] = system: Influenza A virus; assay: Antiviral activity against Influenza A virus H1N1; type: functional, organism-based
# [15] = system: Respiratory syncytial virus; assay: Antiviral activity against Respiratory syncytial virus; type: functional, organism-based
# [16] = system: Coxsackievirus B4; assay: Antiviral activity against Coxsackievirus B4; type: functional, organism-based
# [17] = system: Vesicular stomatitis virus; assay: Antiviral activity against Vesicular stomatitis virus; type: functional, organism-based
# [18] = system: Vaccinia virus; assay: Antiviral activity against Vaccinia virus; type: functional, organism-based; conditions: Orthopoxvirus vaccinia
# [19] = system: Human alphaherpesvirus 2; assay: Antiviral activity against Human herpesvirus 2; type: functional, organism-based
# In short: (§1)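 Confluent HEL, Vero, HeLa or MDCK monolayers (cell type per virus not specified) were inoculated with 100 CCID50 of virus, with a range of compound concentrations. Strains were HSV-1 KOS and TK− ACV-resistant KOS, HSV-2 Lyons and G, and HCMV AD-169 and Davis. Cytopathicity or plaques were scored once complete in untreated infected controls.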
# [20] = system: Human alphaherpesvirus 1; assay: Antiviral activity against Human herpesvirus 1; type: functional, organism-based; in short: as §1
# [21] = system: Feline coronavirus; assay: Antiviral activity against Feline coronavirus; type: functional, organism-based
# [22] = system: Human betaherpesvirus 5; assay: Antiviral activity against HCMV Davis; type: functional, organism-based; conditions: Human betaherpesvirus 5, Davis; in short: as §1
# [23] = system: Human betaherpesvirus 5; assay: Antiviral activity against HCMV AD169; type: functional, organism-based; conditions: Human betaherpesvirus 5, AD169; in short: as §1
# [24] = target: Human immunodeficiency virus type 1 reverse transcriptase (Human immunodeficiency virus 1, UniProt Q72547, K103N/Y181C); assay: Inhibition of HIV1 reverse transcriptase p66/p51 K103N/Y181C mutant after 30 mins by liquid scintillation counting
# [25] = Inhibition of HIV1 reverse transcriptase p66/p51 G190A mutant after 30 mins by liquid scintillation counting; parameters: species or system Human immunodeficiency virus 1
# [26] = target: Human immunodeficiency virus type 1 reverse transcriptase (Human immunodeficiency virus 1, UniProt Q72547, Y181C); assay: Inhibition of HIV1 reverse transcriptase p66/p51 Y181C mutant after 30 mins by liquid scintillation counting
# [27] = target: Human immunodeficiency virus type 1 reverse transcriptase (Human immunodeficiency virus 1, UniProt Q72547, V106A); assay: Inhibition of HIV1 reverse transcriptase p66/p51 V106A mutant after 30 mins by liquid scintillation counting
Structure (SMILES),Ki [1],Ki [2],Ki [3],selectivity ratio [4],CC50 [5],EC50 [6],Activity [7],Activity [8],Activity [9],Activity [10],Activity [11],Activity [12],Activity [13],Activity [14],Activity [15],Activity [16],Activity [17],Activity [18],Activity [19],Activity [20],other results
Cc1cc(Br)cc(Cn2c(=O)ccn(C/C=C/c3ccccc3)c2=O)c1,6.9 µM,0.24 µM,0.31 µM,73,100 µM,1.36 µM,inactive,inactive,inactive,inactive,inactive,inactive,inactive,inactive,inactive,inactive,inactive,inactive,inactive,inactive,Activity [21]: inactive; IC50 [22]: ≥ 20 µM; IC50 [23]: 16 µM; Ki [24]: 85 µM; Ki [25]: 0.18 µM; Ki [26]: 20 µM; Ki [27]: 2.3 µM
O=c1ccn(C/C=C/c2ccccc2)c(=O)n1Cc1cc(Cl)cc(Cl)c1,15.5 µM,0.92 µM,0.67 µM,24,49 µM,1.99 µM,inactive,inactive,inactive,inactive,inactive,inactive,inactive,inactive,inactive,inactive,inactive,inactive,inactive,inactive,Activity [21]: inactive; IC50 [22]: 12 µM; IC50 [23]: 9.4 µM; Ki [24]: > 100 µM; Ki [25]: 0.55 µM; Ki [26]: 43 µM; Ki [27]: 11 µM
Cc1ccc(OCCn2ccc(=O)n(Cc3cc(C)cc(C)c3)c2=O)cc1,> 26 µM,0.13 µM,0.26 µM,> 1270,> 343 µM,0.27 µM,inactive,inactive,inactive,inactive,inactive,inactive,inactive,inactive,inactive,inactive,inactive,inactive,inactive,inactive,Activity [21]: inactive; Ki [24]: > 26 µM; Ki [25]: 0.36 µM; Ki [26]: 169 µM; Ki [27]: 7.5 µM
